{"source": "paper PMC9253162", "about": "(Bioactive Materials, 2022)", "key": {"[1]": {"tested_on": "E. coli (ATCC-25922)", "test": "MIC, turbidity-based broth dilution assay", "assay_type": "cell-based, Escherichia coli", "conditions": "2–7 × 10^5 CFU/mL, 37 °C, 190 rpm, 16 h", "in_short": "(§1)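 Turbidity-based broth dilution at 2–7 × 10^5 CFU/mL, shaken at 190 rpm and 37 °C for 16 h, with Polymyxin-B as positive control. For the selectivity index (HC50/MIC), hemolysis was measured on mouse red blood cells. Triton X-100 set 100% lysis, and RBCs in PBS gave the background that was subtracted. HC50 was taken as the concentration causing 50% hemolysis.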"}, "[2]": {"tested_on": "P. aeruginosa (ATCC-27853)", "test": "MIC, turbidity-based broth dilution assay", "assay_type": "cell-based, Pseudomonas aeruginosa", "conditions": "2–7 × 10^5 CFU/mL, 37 °C, 190 rpm, 16 h", "in_short": "as §1"}}}
{"substance": "Polymyxin-B", "values": [{"measurement": "Minimum Inhibitory Concentration E. coli", "setting": "[1]", "value": "<0.5", "unit": "µg/mL"}, {"measurement": "Minimum Inhibitory Concentration P. aeruginosa", "setting": "[2]", "value": 1.0, "unit": "µg/mL"}]}
